Experimental findings from ChEMBL document CHEMBL1148039, “New aporphine alkaloids from guatteria foliosa” (1994) are described below.

For experiment [1], the system named is Trypanosoma cruzi. The experiment can be described thus: Antiprotozoal activity against trypomastigotes form of Trypanosoma cruzi Y at 250 ug/ml after 24 hrs. It counts as functional. A digest of the protocol:
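Bloodstream trypomastigotes taken from blood of T. cruzi-infected mice and incubated with test compound (DMSO solution) for 24 h at 4°. Parasites then counted. Assay done three times.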

Experiment [2] deals with Leishmania braziliensis. The experiment can be described thus: Antiprotozoal activity against promastigotes form of Leishmania braziliensis 2903 assessed as total lysis of parasites at 100 ug/ml after 24 hrs. The class given is functional, organism-based. A digest of the protocol:
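Promastigotes exposed to compound (dissolved in DMSO) at 100 µg/ml for 24 h at 28°. Viability judged by direct observation under an inverted microscope and scored as 0 (no lysis), + (less mobile than controls), ++ (modified or immobilized) or +++ (total lysis). Each assay run three times. Glucantime and pentamidine used as control drugs.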

The subject of experiment [3] is Leishmania amazonensis. As to the kind of experiment: Antiprotozoal activity against promastigotes form of Leishmania amazonensis H-142 assessed as total lysis of parasites at 100 ug/ml after 24 hrs. It counts as functional, organism-based. A digest of the protocol: (§1)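 Promastigotes of each Leishmania strain exposed to test compound at 100 µg/ml, dissolved in DMSO, for 24 h at 28°. Viability judged by direct inverted-microscope observation and scored against controls: 0 no lysis; + less mobile; ++ modified or immobilized; +++ total lysis. Three independent runs.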

The test system of experiment [4] is Leishmania amazonensis. As to the kind of experiment: Antiprotozoal activity against promastigotes form of Leishmania amazonensis LV79 assessed as total lysis of parasites at 100 ug/ml after 24 hrs. The class given is functional, organism-based. In short, it runs like this:
as §1

Experiment [5] has as its system Leishmania donovani. The experiment can be described thus: Antiprotozoal activity against promastigotes form of Leishmania donovani pp-75 assessed as total lysis of parasites at 100 ug/ml after 24 hrs. The class given is functional, organism-based. A digest of the protocol:
as §1

For experiment [6], the system named is Leishmania amazonensis. The experiment can be described thus: Antiprotozoal activity against promastigotes form of Leishmania amazonensis LV79 assessed as less mobile parasites at 100 ug/ml after 24 hrs. It counts as functional, organism-based. A digest of the protocol: as §1
Experiment [7] concerns Leishmania donovani. The experiment can be described thus: Antiprotozoal activity against promastigotes form of Leishmania donovani pp-75 assessed as less mobile parasites at 100 ug/ml after 24 hrs. The class given is functional, organism-based. A digest of the protocol:
as §1

Experiment [8] deals with Leishmania braziliensis. The experiment can be described thus: Antiprotozoal activity against promastigotes form of Leishmania braziliensis 2903 assessed as immobilized parasites at 100 ug/ml after 24 hrs. It counts as functional, organism-based. A digest of the protocol: as §1
The subject of experiment [9] is Leishmania amazonensis. As to the kind of experiment: Antiprotozoal activity against promastigotes form of Leishmania amazonensis H-142 assessed as less mobile parasites at 100 ug/ml after 24 hrs. The class given is functional, organism-based. In short, it runs like this:
as §1

In experiment [10] the test system is Leishmania donovani. The experiment can be described thus: Antiprotozoal activity against promastigotes form of Leishmania donovani pp-75 assessed as immobilized parasites at 100 ug/ml after 24 hrs. The class given is functional, organism-based. In short, it runs like this: as §1

Active and inactive are the calls of the source. The calls are words filed in the database; no cut-off is given here.

As to `COc1cccc2c1-c1c3c(c(OC)c4ccnc(c14)C2=O)OCO3`, the Activity in experiment [1] came to 46.6%.
With `COc1c2c3c(c4c1OCO4)-c1ccc(O)cc1C(C)(O)C3=NCC2` (stereo not given), in experiment [1], the Activity is on record as 0%.
On the same count and under the same terms, as for `COc1c(O)c2c3c(c1OC)-c1ccccc1C[C@H]3NCC2`, the figure is 68.2%; as for `COc1cccc2c1-c1c3c(c(OC)c4c1[C@@H](C2)NCC4)OCO3`, 35.7%; as for `COc1c(O)c2c3c(c1OC)-c1ccc(O)cc1C[C@@H]3NCC2`, 2.55%.
In the case of `N=C(N)c1ccc(OCCCCCOc2ccc(C(=N)N)cc2)cc1`, the outcome in experiment [2], in [3], in experiment [4] and in experiment [5] was Active.
Turning to `COc1c(O)cc(CCN(C)C)c2ccc3ccccc3c12` [ARGENTININE], the outcome in experiment [6], in experiment [7], in [8] and in [9] was Active. Further, the Activity in experiment [1] is given as 81.3%.
Turning to `COc1cc2c(cc1O)C[C@H]1c3cc(O)c(OC)cc3CCN1C2` [COREXIMINE], the result in experiment [6], in [10], in experiment [8] and in experiment [9] was Active. In experiment [1], this compound showed an Activity of 0%.
`COc1c2c3c(c4c1OCO4)-c1c(O)cccc1C[C@H]3NCC2` [ELMERRILLICINE] displayed an Activity in experiment [1] of 0%.
In turn, `CN(C)c1ccc(C(=C2C=CC(=[N+](C)C)C=C2)c2ccc(N(C)C)cc2)cc1.[Cl-]` [GENTIAN VIOLET] registered an Activity in experiment [1] of 100%.
`COc1c(O)c(OC)c2c3c1CCN=C3C(C)(O)c1cc(O)ccc1-2` (stereo not given) [ISOGUATTOUREGIDINE]: the Activity in [1] amounted to 92%. Besides, the result in [3], in experiment [4], in experiment [5] and in [8] was Active.
Turning to MEGLUMINE ANTIMONATE, the result in experiment [2], in [3], in experiment [4] and in experiment [5] was Active.
